ChEMBL document CHEMBL4513216, “Probing the Open Global Health Chemical Diversity Library for Multistage-Active Starting Points for Next-Generation Antimalarials” (ACS Infect Dis, 2020)

Assay: Toxicity liver stage against HepG2, at 10uM
Type: cell-based
Set-up: test concentration 10 uM, cell line HepG2-A16-CD81EGFP
Details: human, HepG2-A16-CD81EGFP cells; read-out: INHIBITION
Procedure, shortened: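 Uninfected HepG2-A16-CD81EGFP cells, 3 × 10^3 per well, 1536-well, plated on prespotted compound at 10 μM final, parasite-free screening media added to match infected plates; puromycin 10 μM positive, DMSO 0.5% negative; run in parallel with 48 h PbLuc assay at 37 °C, 5% CO2; viability by CellTiter-Glo luminescence, normalized to controls.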

| Structure (SMILES) | cytotoxicity at 10 µM [%] |
| --- | --- |
| N#Cc1ccc(C(=O)O)nc1C=Cc1cccc(F)c1 | 8 |
| CC(C)c1ccc(CC(=O)N2CCCC3(CN(C)C(=O)O3)C2)cc1 (stereo not given) | 16.2 |
| CC(C)c1ncc2c(n1)CN(Cc1nc(-c3cccs3)no1)CC2 | -7.91 |
| O=C(c1cccc2ncccc12)N1CCCC(n2ccnc2)C1 (stereo not given) | -11.6 |
| Cc1cc(NCC2CC(=O)Nc3ccccc32)nc(C)n1 (stereo not given) | 0.344 |
| CN(C)CCN1CCC2(CC1)CN(Cc1cccnc1)C(=O)CO2 | -106 |
| CN(C)CCCNC(=O)c1nnsc1-c1ccccc1 | 5.75 |
| CC(Cn1ccnc1)NC(=O)C1(c2ccc(F)cc2)CC1 (stereo not given) | -9.62 |
| Cc1csc(N2CCN(CC(=O)Nc3c(C)n[nH]c3C)CC2C)n1 (stereo not given) | -14.4 |
| CN(C)C(Cn1ccnc1-c1ccccc1C(=O)O)c1ccccc1Cl (stereo not given) | -0.966 |
| COc1cc(F)ccc1CC(=O)N1CC[C@H]2C(=O)NCCO[C@H]2C1 | -108 |
| CCN1CCN(c2ccccc2NC(=O)NCc2ccon2)CC1 | 10.4 |
| CCOC(=O)N1CCN(c2nc(NC)c3ccccc3n2)CC1 | -9.75 |
| Cc1n[nH]c(NC(=O)c2ccc(COCC(F)(F)F)cc2)c1C | -0.81 |
| CCCC(C)NCc1cccnc1N1CCN(c2ccccn2)CC1 (stereo not given) | 6.99 |
| CS(=O)(=O)Nc1ccc([C@H]2OCC(=O)N[C@@H]2CO)cc1 | -5.4 |
| C[C@H](CCO)NS(=O)(=O)c1ccc(Br)cn1 | -8.63 |
| CCn1c(C2CCN(C(=O)COCC(F)(F)C(F)F)CC2)n[nH]c1=O | -55 |
| CCc1noc(CS(=O)(=O)C(C)c2nc(C3CC3)no2)n1 (stereo not given) | 11.3 |
| Cc1cc(C)c(C(=O)Nc2cccc(CN3CCC(CO)CC3)c2)o1 | -140 |
| Cn1c(=O)[nH]c(=O)n2c(CC(=O)Nc3ccc(Cl)c(Cl)c3)cnc12 | 3.82 |
| CC(C)C(=O)N1CCC(c2nc3ccccn3c2NC(C)(C)C)CC1 | 5.86 |

| Structure (SMILES) | cytotoxicity at 10 µM [%] |
| --- | --- |
| Cc1cccc(C)c1Nc1noc2c1CN(C(=O)c1ccnn1C)CC2 | 7.3 |
| Cc1nc(CN2CCCC(NCCc3ccccc3Cl)C2)no1 (stereo not given) | -11.8 |
| CS(=O)(=O)N1CCCC12CCN(Cc1ccoc1)CC2 | -3.98 |
| O=C1CC(NCc2ccc(OC(F)F)cc2)CN1Cc1cccc(F)c1 (stereo not given) | -5.29 |
| CNC(=O)CN1C(=O)CCC12CCCN(Cc1ccccc1F)C2 (stereo not given) | 4.76 |
| CC(=O)c1cccc(OCc2cc(C(=O)N3CCCCO3)n[nH]2)c1 | 2.19 |
| Cc1ccc(CN2CCn3c(CN4CCN(C)CC4)cnc3C2C)s1 (stereo not given) | 8.39 |
| CN(C)C(=O)CN1CCN(Cc2coc(-c3cccc(F)c3)n2)CC1 | -3.16 |
| Cc1cnn(C2CCCN(C(=O)Cc3c(C)nn(C)c3C)C2)c1 (stereo not given) | -6.71 |
| CC(=O)N1CCN(C(=O)c2snnc2C)[C@H]2CS(=O)(=O)C[C@H]21 | -0.145 |
| CC(C)c1cc(-c2cnn(C)c2C2CC2)c(C#N)c(N)n1 | 28.5 |
| C=C(C)C(=O)N1CCC(C(=O)c2cc(C)cnc2N)CC1 | -2.88 |
| Cc1cc(F)ccc1-n1cc(O)c(C(=O)NCC2(O)CCC2)n1 | 0.477 |
| CN1CCCCCC1C(=O)N1CCCN(c2ccccc2)CC1 (stereo not given) | -6.56 |
| CNc1nc2c(s1)C(c1c(F)cccc1Cl)CC(=O)N2 (stereo not given) | -14.7 |
| O=C(c1ccccn1)N(CCO)Cc1cc(Br)ccc1F | 9.91 |
| CCc1cnc2c(c1NCc1ccncc1)c(=O)n(C)c(=O)n2C | -12.1 |
| COc1ncnc2c1CCN(c1cccc(F)c1)CC2 | 10.7 |
| CC(=O)NCCNC(=O)c1sc(-c2ccc(Cl)cc2)nc1C | -7.6 |
| O=C(c1cc(C2CC2)on1)N1CCC(Oc2ncccc2Cl)CC1 | 5.37 |
| c1cc(CNCC2CNc3ccnn3C2)cc(OC2CCCCC2)n1 (stereo not given) | -8.78 |
| CCN(Cc1cscn1)CC1(C)Cc2c(N)nc(N)nc2O1 (stereo not given) | 3.35 |

| Structure (SMILES) | cytotoxicity at 10 µM [%] |
| --- | --- |
| CC(C)(C)c1nc(CN(Cc2cccs2)CC2CCCO2)no1 (stereo not given) | -10 |
| O=C1OCCN1C1CCN(Cc2cc3n(n2)CCCNC3)CC1 | 12.7 |
| c1ncn(CC2CCCN2Cc2csc(C3CCCCC3)n2)n1 (stereo not given) | 1.77 |
| O=C(c1cc(C2CC2)on1)N1CCCC(n2cccn2)C1 (stereo not given) | -4.04 |
| O=C(Cn1nc(N2CCOCC2)ccc1=O)Nc1nccs1 | -1.47 |
| COc1cccc(CN(C)Cn2nc(C(C)(C)C)ccc2=O)c1 | 1.12 |
| CCc1nc(NCCCn2cccn2)c2c(n1)c(C)nn2C | 6.41 |
| CN1CCCC(C(=O)N2CCC(Oc3ccc(C#N)cn3)CC2)C1 (stereo not given) | -5.6 |
| Cc1cc(CC(C)Nc2nc(-c3cccnc3)nc3c2CNC3)[nH]n1 (stereo not given) | 3.28 |
| COC(=O)NCCC(=O)NC(c1ccc(Cl)cc1)C(F)(F)F (stereo not given) | 7.51 |
| OC(CN1CCCc2cc(OC(F)F)ccc21)Cn1cccn1 (stereo not given) | 6.85 |
| CC(C)c1ccc(CS(=O)(=O)CC(=O)NCc2ccccc2F)cc1 | 8.31 |
| Cc1cnc(CN2CCCC2c2noc(C)n2)cn1 (stereo not given) | 3.78 |
| COc1ccc(C(NCc2cccc(C#N)c2)C2CC2)cc1 (stereo not given) | 15.9 |
| CCC(CC)(CNC(=O)NC1CCCC1(C)C)S(C)(=O)=O (stereo not given) | 9.18 |
| CC(=O)N1CCC(c2cncc(Oc3ccccc3)n2)CC1 | 6.05 |
| CCN1CCN(C(=O)Cn2nc(C(F)(F)F)c(Br)c2C2CC2)CC1 | -8.78 |
| Cc1nc(C)c(CC(=O)N2C[C@@H]3CC[C@H]2CN(c2cnccn2)C3)s1 | 10.1 |
| NC(=O)CN1C(=O)CO[C@H]2CN(Cc3ccccc3)C[C@H]21 | 0.67 |
| COc1cc(CNc2nncs2)cc(OC)c1OC | 18.7 |
| CCCOc1cc(Cl)c(CN2CCNC(C(=O)NC3CC3)C2)cc1OC (stereo not given) | 0.508 |
| CC(C)C(NC(=O)NCCNc1cnccn1)c1cccs1 (stereo not given) | 0.0264 |

| Structure (SMILES) | cytotoxicity at 10 µM [%] |
| --- | --- |
| Cc1ccc(-n2cc(CN3CCN(C)[C@@H]4CS(=O)(=O)C[C@@H]43)cn2)cc1 | -8.67 |
| O=C(C1CCOC1)N1CCC(OCc2ccccc2)CC1 (stereo not given) | 3.15 |
| O=C(C1CCCC1)N1CC2(CCNC2)OCc2ccccc21 (stereo not given) | 8.9 |
| COCCOc1ccc(S(=O)(=O)Nc2cccnc2O)cc1C | 4.68 |
| Cc1ccc(CC(=O)NC(C)C(=O)N2CCS(=O)(=O)CC2)s1 (stereo not given) | 11.2 |
| Cc1cnn(C2CCCN(C(=O)c3ccnc(-n4cncn4)c3)C2)c1 (stereo not given) | -0.565 |
| O=C(CC1CCCCC1)N1CCC(O)(C(F)(F)F)C1 (stereo not given) | -6.58 |
| Cc1ccc(C)c(-n2ncc(C(=O)NCC3COC(C)(C)O3)c2N)c1 (stereo not given) | -4.06 |
| COCCO[C@H]1CCN(c2ccc(C)nn2)[C@H]1Cc1cccnc1 | 1.53 |
| CCOc1ccc(CC(CNC(=O)c2occc2C)C(N)=O)cc1 (stereo not given) | 5.17 |
| CC(C)Cn1cc(NC(=O)NCC2CCN(c3ccccc3)C2)cn1 (stereo not given) | 2.53 |
| OCC(CO)Nc1nc(C(F)F)nc2ccccc12 | 6.96 |
| Cc1nc(CN2CCc3ncnc(C4CC4)c3CC2)cs1 | -81.9 |
| CCn1cncc1C1CC(=O)Nc2c1c(C)nn2C (stereo not given) | -0.557 |
| CN(CCO)C[C@@H]1CN(C(=O)Cc2ccc3ccccc3c2)C[C@@H]1CO | -1.96 |
| CS(=O)(=O)c1ccc(-c2cc(O)cc(CCC3CCCCN3)c2)cc1 (stereo not given) | 0.292 |
| Cc1noc(C)c1CS(=O)(=O)CC(=O)N(C)Cc1cccc(F)c1 | -8.1 |
| CCC[C@@H](NC(N)=O)C(=O)N1CCc2ccccc2CC1 | 7.79 |
| Cc1cnc(-c2nc(O)c3c(n2)CN(C(=O)C2CCCO2)CC3)cn1 (stereo not given) | -0.661 |
| Cc1nc2n(n1)CC(NCc1cnn(-c3ccccc3)n1)CC2 (stereo not given) | -3.69 |
| CCc1n[nH]c(C2CN(C(=O)Cn3ccccc3=O)CCO2)n1 (stereo not given) | -0.746 |
| C[C@]1(O)CN(Cc2ncccc2F)CC[C@@H]1Oc1cccc(F)c1 | -2.11 |

| Structure (SMILES) | cytotoxicity at 10 µM [%] |
| --- | --- |
| CCn1nc2c(cc1=O)CN(Cc1nc3ccccc3o1)CC2 | -8.9 |
| Cc1cccc(C(=O)N2CC[C@@H]3CN(c4ncccn4)CCO[C@@H]3C2)c1 | -71.6 |
| CC1CCCN(CCCNC(=O)c2ccc(N(C)S(C)(=O)=O)cc2Cl)C1 (stereo not given) | -2.28 |
| CC(C)c1ocnc1C(=O)N1CCC2(CC1)OCCO2 | 0.0416 |
| Cc1ccc(-c2noc(CN3CC(n4cc(C)cn4)C3)n2)cc1 | -3.86 |
| CC(C)(C)OC(=O)N1CSC[C@@H]1C(=O)NCc1ccsc1 | 8.77 |
| Cc1cccc(CN2CC[C@H]3OCC[C@@]3(C(=O)N3CCOCC3)C2)n1 | -1.49 |
| CC(C)CN1C(=O)CO[C@@H]2CN(C(=O)[C@H]3CCCO3)C[C@H]21 | -5.12 |
| COc1c(Cl)cccc1NCc1csc(NC(C)=O)n1 | 57.8 |
| COCCN(C)c1ccc(NCc2ccsc2)nc1 | -5.2 |
| Cc1cc(N(C)C)nc(C2(C)CCCN2C(=O)c2cnccn2)n1 (stereo not given) | -1.19 |
| Cn1cc(-c2ncnc3c2CCN(C(=O)c2cscn2)CC3)cn1 | 1.15 |
| Cc1c(Cl)c(C(=O)NC(C)CN2CCOCC2)nn1C (stereo not given) | -1.77 |
| CC(C)N1[C@@H](C(=O)NCCN(C)C)C[C@H]2CN(c3ncccn3)C[C@H]21 | 8.73 |
| CC(C)c1noc(CCNC(=O)NCC2COc3ccccc3O2)n1 (stereo not given) | 1.03 |
| NC1(c2nc(-c3cccs3)cc(=O)[nH]2)CCCC1 | 4.19 |
| COc1cccc(N2CCN(C(=O)c3noc4c3CCCC4)CC2)c1 | 11.7 |
| CC(C)Cc1nc(CN(C)CCOc2ccc(F)cc2)no1 | -4.68 |
| COCCCN1CC2(CCCCN2C(C)=O)CC1=O (stereo not given) | 16.3 |
| CC(=O)N(Cc1noc(C2CC2)n1)C1CCN(CC(=O)NC2CC2)C1 (stereo not given) | -3.67 |
| CC(C)N1CCC(Cc2cc(-c3cccc(C(=O)O)c3)ncn2)C1 (stereo not given) | 3.01 |
| CCN(CC)Cc1ccccc1NC(=O)N(C)Cc1ccccc1O | -1.57 |
